This passage reports MIC results from ChEMBL document CHEMBL1146134, “Synthesis and antifungal activity of 6-hydroxycinnolines” (2006).

What is called MIC is the lowest concentration found to suppress growth. A higher MIC goes with a need for much substance.

Type in all cases: functional
In one test the test system is Candida albicans. As to the kind of experiment: Antifungal activity against Candida albicans KCCM 50235. Put shortly: (§1)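 Twofold broth dilution MIC in modified Sabouraud dextrose broth. Inoculum approximately 1 × 10⁵ cells/mL. Final agent concentrations ranged 0.2 to 100. Incubated at 37 °C and read after 1 day. MIC determined against 5-fluorocytosine as standard.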

The next test relates to Candida tropicalis. Kind of test: Antifungal activity against Candida tropicalis KCCM 50662. Summed up:
as §1

For a further test, the system named is Pichia kudriavzevii. Kind of test: Antifungal activity against Candida krusei KCCM 11655. Put shortly:
as §1

A further test deals with Cryptococcus neoformans. Kind of test: Antifungal activity against Cryptococcus neoformans KCCM 50564. Put shortly:
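Growth inhibition measured as MIC by twofold broth dilution in modified Sabouraud dextrose broth. Inoculum near 1 × 10⁵ cells/mL. Final agent concentrations spanned 0.2 to 100. 5-Fluorocytosine was run as standard.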

For a further test, the system named is Aspergillus niger. Kind of test: Antifungal activity against Aspergillus niger KCTC 1231. Summed up: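 MIC by twofold serial dilution in modified Sabouraud dextrose broth, with roughly 1 × 10⁵ cells/mL inoculum. Final test concentrations ranged 0.2 to 100. Plates held at 37 °C and read after 2 days. 5-Fluorocytosine served as reference agent.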

Values after ≈ are worked out from the molar mass of the structure shown. Where only a bound is given, the exact number is not on record here.

Turning to `COC(=O)C(C#N)C1=C(Sc2ccc(C)cc2)C(=O)C(C)=C(C)C1=O` (stereo not given), the MIC with Candida albicans is above 50 µg/mL; in the test on Candida tropicalis, above 50 µg/mL; in the test on Pichia kudriavzevii, 50 µg/mL (≈ 141 µM); against Cryptococcus neoformans it was 50 µg/mL (≈ 141 µM); in the test on Aspergillus niger, above 50 µg/mL.
On to `COC(=O)c1c(N)nnc2c(C)c(C)c(O)c(Sc3ccc(C)cc3)c12`, for which the MIC with Candida albicans is above 50 µg/mL; against Candida tropicalis, 25 µg/mL (≈ 67.7 µM); against Pichia kudriavzevii it was 3.2 µg/mL (≈ 8.66 µM); in the test on Cryptococcus neoformans it was 6.3 µg/mL (≈ 17.1 µM); against Aspergillus niger, 25 µg/mL (≈ 67.7 µM).
For the molecule `COC(=O)c1c(N)nnc2c(C)c(C)c(O)c(Sc3cccc(C)c3)c12`, the MIC in the test on Candida albicans is above 50 µg/mL; with Candida tropicalis, above 50 µg/mL; against Pichia kudriavzevii, above 50 µg/mL; in the test with Cryptococcus neoformans it was 1.6 µg/mL (≈ 4.33 µM); in the test with Aspergillus niger it was above 50 µg/mL.
For `COC(=O)c1c(N)nnc2c(C)c(C)c(O)c(Sc3ccc(C)c(C)c3)c12`, the MIC against Candida albicans was above 50 µg/mL; with Candida tropicalis it was 25 µg/mL (≈ 65.2 µM); with Pichia kudriavzevii it was 3.2 µg/mL (≈ 8.34 µM); against Cryptococcus neoformans, 1.6 µg/mL (≈ 4.17 µM); against Aspergillus niger, 12.5 µg/mL (≈ 32.6 µM).
In the same order, the values of `COC(=O)C(C#N)C1=C(Sc2cccc(F)c2)C(=O)C(C)=C(C)C1=O` (stereo not given) are 50 µg/mL (≈ 139 µM), 50 µg/mL (≈ 139 µM), 25 µg/mL (≈ 69.6 µM), 50 µg/mL (≈ 139 µM) and 50 µg/mL (≈ 139 µM).
Turning to `COC(=O)C(C#N)C1=C(Sc2ccc(C)c(C)c2)C(=O)C(C)=C(C)C1=O` (stereo not given), the MIC is 50 µg/mL (≈ 135 µM) against Candida albicans; 50 µg/mL (≈ 135 µM) with Candida tropicalis; above 50 µg/mL with Pichia kudriavzevii; above 50 µg/mL in the test on Cryptococcus neoformans; 50 µg/mL (≈ 135 µM) against Aspergillus niger.
Take `COC(=O)c1c(N)nnc2c(C)c(C)c(O)c(Cl)c12`: the MIC against Candida albicans is above 50 µg/mL; against Candida tropicalis, 50 µg/mL (≈ 177 µM); against Pichia kudriavzevii, 25 µg/mL (≈ 88.7 µM); in the test with Cryptococcus neoformans, 25 µg/mL (≈ 88.7 µM); in the test with Aspergillus niger, 6.3 µg/mL (≈ 22.4 µM).
`COC(=O)C(C#N)C1=C(Sc2ccccc2)C(=O)C(C)=C(C)C1=O` (stereo not given): the MIC with Candida albicans stood at 50 µg/mL (≈ 146 µM); in the test on Candida tropicalis it was 50 µg/mL (≈ 146 µM); in the test with Pichia kudriavzevii, 50 µg/mL (≈ 146 µM); against Cryptococcus neoformans, 12.5 µg/mL (≈ 36.6 µM); in the test with Aspergillus niger, 50 µg/mL (≈ 146 µM).
`COC(=O)C(C#N)C1=C(Sc2cccc(C)c2)C(=O)C(C)=C(C)C1=O` (stereo not given): the MIC with Candida albicans was above 50 µg/mL; in the test with Candida tropicalis, above 50 µg/mL; with Pichia kudriavzevii, 1.6 µg/mL (≈ 4.5 µM); with Cryptococcus neoformans, 50 µg/mL (≈ 141 µM); in the test with Aspergillus niger it was above 50 µg/mL.
On to `COC(=O)C(C#N)C1=C(Cl)C(=O)C(C)=C(C)C1=O` (stereo not given), for which the MIC stood at 50 µg/mL (≈ 187 µM) against Candida albicans; 50 µg/mL (≈ 187 µM) against Candida tropicalis; 25 µg/mL (≈ 93.4 µM) with Pichia kudriavzevii; 6.3 µg/mL (≈ 23.5 µM) against Cryptococcus neoformans; 25 µg/mL (≈ 93.4 µM) with Aspergillus niger.
Regarding `COC(=O)c1c(N)nnc2c(C)c(C)c(O)c(Sc3ccccc3)c12`, the MIC in the test with Candida albicans is above 50 µg/mL; in the test with Candida tropicalis, 25 µg/mL (≈ 70.3 µM); with Pichia kudriavzevii, 6.3 µg/mL (≈ 17.7 µM); against Cryptococcus neoformans, 1.6 µg/mL (≈ 4.5 µM); against Aspergillus niger, 12.5 µg/mL (≈ 35.2 µM).
For `COC(=O)c1c(N)nnc2c(C)c(C)c(O)c(Sc3cccc(F)c3)c12` the same measures were above 50 µg/mL, 50 µg/mL (≈ 134 µM), 25 µg/mL (≈ 67 µM), 6.3 µg/mL (≈ 16.9 µM) and 1.6 µg/mL (≈ 4.28 µM).
For the molecule `Nc1nc(=O)[nH]cc1F` [FLUCYTOSINE], the MIC is 6.3 µg/mL (≈ 48.8 µM) with Candida albicans; 12.5 µg/mL (≈ 96.8 µM) with Candida tropicalis; 6.3 µg/mL (≈ 48.8 µM) in the test on Pichia kudriavzevii; 12.5 µg/mL (≈ 96.8 µM) in the test on Cryptococcus neoformans; 12.5 µg/mL (≈ 96.8 µM) against Aspergillus niger.
